# Experimental data reported in ChEMBL document CHEMBL1151790, “Novel angular furoquinolinones bearing flexible chain as antitumor agent: design, synthesis, cytotoxic evaluation, and DNA-binding studies” (Bioorg Med Chem, 2008).
# Activity calls are given as the source filed them. The calls are words filed in the database; no cut-off is given here.
# Tests used:
# [1] = Cytotoxicity against human QGY cells by MTT assay; assay type: functional, cell-based
# Summary of the method: (§1)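 Cells run without irradiation; cytotoxicity read by microculture tetrazolium–formazan (MTT) method, reported as IC50.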
# K562 = assay: Cytotoxicity against human K562 cells by MTT assay; assay type: functional, cell-based; summary of the method: as §1
# HeLa = assay: Cytotoxicity against human HeLa cells by MTT assay; assay type: functional, cell-based; summary of the method: as §1
# P388 = assay: Cytotoxicity against mouse P388 cells by MTT assay; assay type: functional, cell-based; summary of the method: as §1
# A549 = assay: Cytotoxicity against human A549 cells by SRB assay; assay type: functional, cell-based
# Summary of the method: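 Cells run without irradiation; cytotoxicity read by sulforhodamine B dye staining, reported as IC50.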
# DNA [2] = assay: Binding affinity to calf thymus DNA by fluorescence quenching technique; assay type: nucleic-acid assay; settings: Bos taurus
# Summary of the method: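 Calf-thymus DNA held at 50 µM with compound at […] in Tris–HCl (30 mM, pH 7.5); matching compound-only samples served as controls. Solutions […] 1 day at 25 °C in the dark, then fluorescence wavelength and intensity area measured.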
# DNA [3] = assay: Binding affinity to calf thymus DNA by circular dichroism spectra; assay type: nucleic-acid assay; settings: Bos taurus
# Summary of the method: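 CD spectra recorded on 10 µM compound with 100 µM calf-thymus DNA in Tris–HCl buffer (pH 7.0), 1-cm quartz cell, 200–600 nm; buffer-alone spectrum subtracted. DNA checked protein-free by A260/A280 1.8–1.9 and quantified from 260 nm absorbance.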
# Escherichia coli [4] = assay: Induction of DNA cleavage activity in Escherichia coli pBR322 DNA by gel electrophoresis
# Summary of the method: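 Plasmid pBR322 DNA (25 ng/µL) incubated with compound at several concentrations in Tris–HCl (20 mM, pH 7.5), 25 °C, 12 h, no irradiation. Products resolved on 1% agarose with ethidium bromide staining; supercoiled (I), nicked (II), linear (III) forms scored; triplicate.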
# Escherichia coli [5] = assay: Induction of DNA photocleavage activity in Escherichia coli pBR322 DNA assessed as form 2 […] in presence of irradiation by gel electrophoresis
# Summary of the method: (§2)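 pBR322 DNA (25 ng/µL) with compound at several concentrations in Tris–HCl (20 mM, pH 7.5), irradiated 2 h. Analysed on 1% agarose gel with ethidium bromide; supercoiled form I, nicked form II, linear form III; triplicate runs.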
# Escherichia coli [6] = assay: Induction of DNA photocleavage activity in Escherichia coli pBR322 DNA assessed as form 3 linear in presence of irradiation by gel electrophoresis; summary of the method: as §2
SMILES,IC50 [1],IC50 (K562),IC50 (HeLa),IC50 (P388),IC50 (A549),Kb (DNA [2]),Activity (DNA [3]),Activity (Escherichia coli [4]),Activity (Escherichia coli [5]),Activity (Escherichia coli [6])
Cc1oc2ccc3c(C)cc(=O)n(CCN(C)C)c3c2c1C,72.7 µM,55.7 µM,39.1 µM,51.5 µM,30.4 µM,2.66 ×10⁵ /M,Active,inactive,Active,Active
Cc1oc2ccc3c(C)cc(=O)n(CC#N)c3c2c1C,> 100 µM,> 100 µM,> 100 µM,> 100 µM,> 100 µM,2.06 ×10⁵ /M,–,–,–,–
CCOC(=O)Cn1c(=O)cc(C)c2ccc3oc(C)c(C)c3c21,> 100 µM,> 100 µM,> 100 µM,> 100 µM,> 100 µM,2.54 ×10⁵ /M,–,–,–,–
Cc1oc2ccc3c(C)cc(=O)n(CCCN(C)C)c3c2c1C,74.9 µM,71.1 µM,35 µM,45.3 µM,29.6 µM,2.53 ×10⁵ /M,–,inactive,–,–
Cc1oc2ccc3c(C)cc(=O)n(CC(=O)O)c3c2c1C,–,–,> 100 µM,–,–,2.69 ×10⁵ /M,–,–,–,–
Cc1oc2ccc3c(C)cc(=O)n(CC[N+](C)(C)C)c3c2c1C,–,–,49.5 µM,–,–,3.18 ×10⁵ /M,–,–,–,–
Cc1oc2ccc3c(C)cc(=O)n(CC(=O)NCCN(C)C)c3c2c1C,–,–,20.7 µM,14.5 µM,20.4 µM,1.58 ×10⁵ /M,–,inactive,Active,Active
Cc1oc2ccc3c(C)cc(=O)n(Cc4ccccc4)c3c2c1C,> 100 µM,> 100 µM,> 100 µM,> 100 µM,> 100 µM,3.15 ×10⁵ /M,–,–,–,–
Cc1oc2ccc3c(C)cc(=O)[nH]c3c2c1C,98.9 µM,> 100 µM,89.2 µM,> 100 µM,99.3 µM,2.57 ×10⁵ /M,–,inactive,Active,Active
CCn1c(=O)cc(C)c2ccc3oc(C)c(C)c3c21,> 100 µM,> 100 µM,> 100 µM,> 100 µM,> 100 µM,2.79 ×10⁵ /M,–,–,–,–
